Experimental data from different studies.
Sample: plasma

Structure (SMILES) | host | route | dose | setting | Vd
CNCCN(C)c1cc(C#N)cc(CCc2cc(C)cc(N)n2)c1 | male BALB/c mouse | intravenous | 2 mg/kg |  | 14.8 L/kg
COc1cc(C2Oc3cc([C@H]4Oc5cc(O)cc(O)c5C(=O)[C@@H]4O)ccc3OC2CO)ccc1O (some centres unmarked) | male CD-1 mouse | intravenous | 2 mg/kg |  | 2.51 L/kg
CN1CCC(c2ccccc2CC(C)(C)Nc2nc(N3CCOCC3)nc(-n3c(C(F)F)nc4ccccc43)n2)CC1 | mouse | intravenous | 10 mg/kg | single dose | 5.61 L/kg
CC(C)(C)c1ccc(O)c(CN(Cc2cc(C(C)(C)C)ccc2O)C2CCC(NC(N)=O)CC2)c1 (centres unmarked) | male C57BL/6 mouse | intraperitoneal | 5 mg/kg | single dose | 2.4 L
CCNc1nc2c(c(N3CC(=O)Nc4cc(OC)ccc43)n1)CCC2 | female C57BL/6 mouse | intravenous | 4 mg/kg | single dose | 4.7 L/kg
COc1cc(OC)c2nccc(N3CCc4c(cc(Cn5ccnc5)cc4-c4cn(C)nc4C(F)(F)F)C3=O)c2c1 | male CD-1 mouse | intravenous | 3 mg/kg |  | 2 L/kg
COc1ccc(C(O)COc2ccc(-c3csc(-c4ccc(OCC(O)c5ccc(OC)c(OC)c5)cc4)n3)cc2)cc1OC (centres unmarked) | C57BL/6 mouse | intravenous | 3 mg/kg |  | 1.5 L/kg
Cc1ccc2cncc(N3CCc4c(cc(Cn5ccnc5)cc4-c4cn(C)nc4C(F)(F)F)C3=O)c2c1 | male CD-1 mouse | intravenous | 3 mg/kg |  | 0.8 L/kg
COc1nc(-c2cc(C)c(N[C@@H](C)c3c(F)cc(F)cc3F)nn2)ccc1-n1cnc(C)c1 | male CD-1 mouse | intravenous | 1 mg/kg | single dose | 1.52 L/kg
CNC(=O)c1cc(OC)cc2c(N3CCc4c(cc(Cn5ccnc5)cc4-c4cn(C)nc4C(F)(F)F)C3=O)ccnc12 | male CD-1 mouse | intravenous | 3 mg/kg |  | 0.4 L/kg
CC[C@H](C)[C@@H]1NC(=O)[C@@](C)(NC(=O)[C@H](CCCNC(=N)N)NC(=O)[C@H](CC(C)C)NC(=O)[C@@H](NC(=O)[C@H](CCC(N)=O)NC(=O)[C@H](CC(C)C)NC(C)=O)[C@@H](C)O)CCCC=CCCC[C@@](C)(C(=O)N[C@@H](CC(C)C)C(=O)N[C@@H](Cc2ccc3ccccc3c2)C(N)=O)NC(=O)[C@H](CCCNC(=N)N)NC(=O)[C@H](CCC(N)=O)NC1=O | male BALB/c mouse | intravenous | 10 mg/kg |  | 0.0788 L/kg
